INS promoter act – TRM-6 insulin promoter activation; activation, % at 2 µM; AID 1296; 130,000 tested, 0.81% active; TRM-6 cells (human fetal islet line), insulin promoter eGFP reporter, imaging; plate-scaled: unstimulated 0, stimulated control 100;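 active = activation at 2 µM above a set limit, confirmed on inspection of the cell images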;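 note: share of cells whose green reporter signal exceeds an intensity cutoff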
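Test system: TRM-6 insulin promoter–eGFP reporter cells / Quantity: 1,000 cells per well / Reagent: tamoxifen inducer, 0.75 µM, in seeding medium / Compound dosing: 2 µM final, single concentration / Schedule: overnight tamoxifen, then two-day compound incubation at 37 °C / Measured by: automated fluorescence imaging of paraformaldehyde-fixed, Hoechst-counterstained cells, green channel / Read-out: percent activation from GFP-positive cell fraction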
Numbers without * were called inactive. The entries come from a sample that favours hits as a whole.

SMILES	INS promoter act
COc1ccc(CCc2nc(C)ccc2O)cc1	-89
Cc1nc2cc(C(F)(F)F)ccc2n1C	-75
COc1cccc(CNC(=O)C2CCN(S(=O)(=O)N3CCC4(CC3)OCCO4)CC2)c1	172
O=C(Nc1c(C(=O)NCc2ccco2)cnn1-c1ccccc1)c1cccc(F)c1	287*
c1ccc(-c2cc(-c3ccccc3)n3ncnc3n2)cc1	-69
COc1cc(NC(=O)Cc2ccccc2OC)cc(OC)c1	435*
COc1ccc2occ(NC(C)=O)c2c1	-4
COc1ccccc1NS(=O)(=O)c1ccc(N/N=C/c2c(C)nn(-c3ccccc3)c2N2CCCC2)c([N+](=O)[O-])c1	-4
Cc1ccccc1NC(=S)N(CCN1CCOCC1)Cc1ccccc1F	-7
C=CCn1c(SCc2nc3sc4c(c3c(=O)[nH]2)CCCC4)nc2ccccc2c1=O	5
CCOC(=O)/C=C1\NC(C)(C)Cc2cc(OC)c(OC)cc21	-72
O=C(CN1C(=O)C2CC=CCC2C1=O)Nc1ccc(S(=O)(=O)N2CCOCC2)cc1 (centres undefined)	-73
CC(Sc1nnc(NC2CCCCC2)s1)C(=O)Nc1ccc2c(c1)C(=O)c1ccccc1C2=O (centres undefined)	-8
O=C(c1ccccc1NS(=O)(=O)c1cccc(C(F)(F)F)c1)N1CCc2ccccc21	1
COc1ccc(Cl)cc1C(=O)NC(=S)Nc1cc(-c2nc3ccccc3[nH]2)ccc1C	-6
CCN(CC(=O)N1CCc2ccccc2C1)S(=O)(=O)c1ccc2ccccc2c1	-4
O=C(NCCc1ccccc1)c1ccc(-c2ccccc2C(F)(F)F)o1	5
Cc1ccccc1NC(=O)C(=O)NCc1ccccn1	110
CC(=NCCCN(C)C)C1=C(O)c2ccccc2C1=O	-6
Cc1[nH]c2ccc(F)cc2c1CCN(Cc1ccco1)C(=S)NC(C)(C)C	347*
CCOC(=O)/C=c1\s/c(=C\c2c(OCC)ccc3ccccc23)c(=O)n1CC(=O)NCC1CCCO1 (centres undefined)	185
COCC(C)NC(=O)NC(=O)c1ccc(Cl)cc1 (centres undefined)	77*
COc1cc(CCC(=O)Nc2ccc(Cl)c(C(F)(F)F)c2)cc(OC)c1OC	277*
COc1ccc2cc(-c3cc(C(=O)OCC(=O)Nc4c(C)n(C)n(-c5ccccc5)c4=O)c4ccccc4n3)ccc2c1	325*
CCOc1ccc(CCNC(=O)COC(=O)c2ccco2)cc1OCC	0
SMILES	INS promoter act
C=C(C)C1CC=C(C)/C(=N\NC(=S)Nc2ccc(C)cc2)C1 (centres undefined)	-6
CCc1nnc(NC(=O)C2COc3ccccc3O2)s1 (centres undefined)	-5
C=CCOC(=O)C1=C(C)Nc2nnnn2C1c1ccc(OC)cc1OC (centres undefined)	3
Cc1cc(-c2ccccc2)n2nc(C)c(C#N)c2n1	-3
O=C1c2ccccc2C(=O)c2c1oc(C(F)(F)F)c2C(=O)c1ccccc1	0
O=C(O)CC1SC(=Nc2ccccc2)N(c2ccccc2)C1=O (centres undefined)	4
CCn1c(SCC(=O)NC(=O)NC(C)(C)C)nc2ccccc21	129*
Cc1ccccc1C(=O)O/N=C(\N)c1ccncc1	508*
Nc1cccc(-c2ccc(CO)o2)c1	7
O=C(CC1Sc2ccccc2NC1=O)c1ccc(Br)cc1 (centres undefined)	8
O=C(NCCCn1ccnc1)c1cc2cc([N+](=O)[O-])ccc2oc1=O	0
Cc1nc(N)c(C#N)c(-c2ccccc2)c1C	0
CNc1c([N+](=O)[O-])cnn1-c1ccccn1	-9
O=C(CCCN1C(=O)c2ccccc2C1=O)Nc1cccnc1	-10
COCCN(C(=O)C(C)C)c1nnc(-c2ccc(C)cc2)s1	-6
Cc1cc(SCC(=O)c2cc3ccccc3o2)nc2ccccc12	8
Cc1nn(CC(=O)c2cccc(Cl)c2)c(C)c1[N+](=O)[O-]	-5
O=C(NC1CCCCC1)C(c1cc2c(cc1[N+](=O)[O-])OCO2)N1CCCCC1 (centres undefined)	0
N#Cc1c(Sc2ncc(C(F)(F)F)cc2Cl)nsc1C/C=N\OCc1c(F)cccc1Cl	543*
CCCCN1C(=O)C2Cc3c([nH]c4ccccc34)CN2C1=S (centres undefined)	186
CCCCn1ccnc1C(=O)c1cc(S(=O)(=O)N2CCOCC2)ccc1C	89*
O=C(OCC(=O)N1CCN(C(=O)c2ccco2)CC1)c1cc(-c2cccc(Br)c2)nc2ccccc12	7
CCOC(=O)c1c(C)n(-c2ccc(C)cc2)c2ccc(OCC(O)CN3CCN(C)CC3)cc12 (centres undefined)	107
CN(C)C(=O)CN(c1ccc2c(c1)OCO2)S(C)(=O)=O	-71
O=C(NNS(=O)(=O)c1ccc(Cl)cc1)c1cc(-c2ccccc2)nc2ccccc12	-7
SMILES	INS promoter act
COc1cc(C(=O)Nc2ccccn2)cc(OC)c1OC	10
O=C(CCC1CCCC1)Nc1ccc([N+](=O)[O-])cn1	-3
COC(=O)C1=C(C)NC(C)=C(C(=O)OC)C1C(=O)OCC(=O)N1c2ccccc2CC1C (centres undefined)	-10
CCCc1cc(=O)oc2cc(Oc3ncccn3)ccc12	154*
Cc1ccc(-c2ccc(CCC(=O)O)n2-c2ccc(O)cc2)cc1	-9
CC(NC(=O)/C=C/c1ccco1)c1nc2ccccc2n1Cc1ccccc1F (centres undefined)	9
O=C(NCC1(c2ccccc2)CCCC1)c1cccc(Br)c1	9
O=C(c1ccccc1)c1ccc(CN2C(=O)c3ccccc3C2=O)o1	394
Cc1nn(Cc2c(F)c(F)c(F)c(F)c2F)c(C)c1NC(=O)c1c([N+](=O)[O-])cnn1C	4
O=C(CN1C(=O)NC2(CCCCC2)C1=O)Nc1ccccc1Cl	0
Cc1ccccc1NC(=O)COC(=O)Cc1ccsc1	-10
CCOC(Cn1cc(C)c(=O)[nH]c1=O)OCC	8
CC(=O)c1ccc(NC(=O)N2CCN(c3cccc(Cl)c3)CC2)cc1	-10
COc1ccc(/C=C2\NC(=S)N(CC3CCCO3)C2=O)c(OC)c1C (centres undefined)	-3
COc1cc(OC)c(C(=O)NNC(=S)NC2CCCCC2)cc1OC	8
Cc1ccc(C)c(/C(O)=C2\C(=O)C(=O)N(Cc3cccnc3)C2c2cccnc2)c1 (centres undefined)	9
O=C(Nc1cccc(C(F)(F)F)c1)C12CC3CC(CC(C3)C1)C2	5
Cc1ccc(C2C(C#N)=C(N)SC(N)=C2C#N)c(C)c1	-4
CCOP(=O)(c1ccccc1)C(O)c1ccccc1 (centres undefined)	-3
COc1ccccc1N1CCN(S(=O)(=O)c2ccc3c(c2)n(C)c(=O)n3C)CC1	115
O=C(c1ccco1)N1CCN(C(c2coc3ccc(Cl)cc3c2=O)c2nnnn2C2CCCC2)CC1 (centres undefined)	0
CCC(C)(C)NC(=O)C(c1cccnc1)N(C(=O)c1csnn1)c1ccc(C)cc1 (centres undefined)	5
COc1cccc(-c2nnc(NC(=O)c3ccc4ncsc4c3)o2)c1	0
CCOC(=O)c1c(NC(=S)Nc2ccccc2)sc2c1CCN(CCc1ccccc1)C2	233*
Cc1nc2nc(COc3ccccc3)nn2c(C)c1Cl	456*
SMILES	INS promoter act
COc1ccc(NC(=O)CSc2n[nH]c(N)n2)cc1OC	332*
CC1(C(=O)Oc2ccccc2)Cc2ccccc2C(=O)O1 (centres undefined)	-7
COc1ccccc1/C=C/C(=O)N1CCCC1	3
COc1ccc(-c2nnc(SCC(=O)c3ccc[nH]3)n2-c2ccccc2)cc1	0
Cc1nn(C(C)c2n[nH]c(=S)n2-c2cccc(Cl)c2)c(C)c1[N+](=O)[O-] (centres undefined)	200
C/C=C/C=N/NC(=O)CN(c1ccc(Br)cc1)S(=O)(=O)c1ccccc1	-3
Cc1nnc(NC(=O)c2ccc(C)c(S(=O)(=O)N3CCCCCC3)c2)s1	2

Assay outcomes deposited in PubChem BioAssay by Columbia University Molecular Screening Center.
